Rows were chosen to be rich in hits. Some 1.3% of all compounds tested hit in one or more screens of this group.
GRK2 inh: human GRK2 inhibition via aptamer displacement | P25098 | bead flow cytometry, FAM-aptamer displacement from GRK2 | inhibition of aptamer binding, % at 10 µM | 0.59% of 330,000 active | AID 488847;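 active = inhibition of aptamer binding above 40%, roughly 3 SD of noise, on plates passing a quality check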;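 also: median bead fluorescence of bound FAM aptamer so fluorescent compounds give negative values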
MEX-5 binding: C. elegans MEX-5 TCR-2 RNA binding activity; AID 1832; MEX-5/FITC-TCR2 RNA binding, fluorescence polarization; hits give low values; Q9XUB2; activity score (negative = inhibition of binding), % at 10 µM; 0.38% of 300,000 active;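 active = inhibition past about -25% in most replicates, and total fluorescence under double the plate's negative control median, limit read from the data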;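 also: 0% = DMSO and -100% = 5 µM competing unlabeled TCR2 RNA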
Target sequence (Q9XUB2 whole entry, looked up): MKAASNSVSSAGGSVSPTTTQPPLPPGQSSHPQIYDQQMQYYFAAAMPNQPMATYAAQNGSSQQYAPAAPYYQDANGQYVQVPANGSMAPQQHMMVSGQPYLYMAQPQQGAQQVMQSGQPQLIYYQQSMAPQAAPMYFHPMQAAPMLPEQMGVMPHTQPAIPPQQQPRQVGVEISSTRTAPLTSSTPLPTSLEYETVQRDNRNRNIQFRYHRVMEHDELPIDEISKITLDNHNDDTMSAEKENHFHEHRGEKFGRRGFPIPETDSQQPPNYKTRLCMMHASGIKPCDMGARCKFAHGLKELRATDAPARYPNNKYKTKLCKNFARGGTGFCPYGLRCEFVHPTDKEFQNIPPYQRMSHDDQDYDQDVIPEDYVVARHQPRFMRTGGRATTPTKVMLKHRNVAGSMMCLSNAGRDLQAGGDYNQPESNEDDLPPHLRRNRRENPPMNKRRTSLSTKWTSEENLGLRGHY
EBV gp42 inh: inhibitors of Epstein-Barr virus glycoprotein 42. 0.42% of 220,000 active. AID 1085. Fluorescence polarization binding assay, mP read-out. inhibition, % (tested at 21.74 µM); in the data active = inhibition above about 50%
Target sequence (Q1HVG2 whole entry, looked up): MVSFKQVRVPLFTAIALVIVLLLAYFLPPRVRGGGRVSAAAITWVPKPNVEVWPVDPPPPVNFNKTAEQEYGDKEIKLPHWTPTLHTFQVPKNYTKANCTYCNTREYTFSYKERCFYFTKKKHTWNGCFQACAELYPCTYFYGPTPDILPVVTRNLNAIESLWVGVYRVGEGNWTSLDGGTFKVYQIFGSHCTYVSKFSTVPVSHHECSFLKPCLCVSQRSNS
Keap1 Nrf2 FP: inhibitors of human Keap1-Nrf2 protein-protein interaction; AID 504523; 0.15% of 340,000 active; Keap1 Kelch-Nrf2 peptide fluorescence polarization, 1536-well; inhibition, % at 9.4 µM; in the data active = inhibition above about 12%;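 also: human Keap1 Kelch domain with fluorescein labeled Nrf2 9mer peptide probe; 0% = neutral control wells and 100% = peptide positive control; higher means more block of Keap1 binding to Nrf2 peptide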
T cell HTS: modulates CD8 T cell binding to vesicles | 2C CD8+ T cell-vesicle binding, flow cytometry; hits give low values | response (vesicle binding), % at 7 µM | 0.068% of 330,000 active;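 active = response, share of CD8 T cells binding vesicles, and their 90th percentile fluorescence all below set limits, cut at about 80% in these data, passing the limit was not always enough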;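 also: values below 100% mean blocked vesicle binding to the CD8+ T cells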
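Read-out – percent CD8+ FL2 mean versus row control · System – murine 2C transgenic CD8+ T lymphocytes · Times – 1.5 h cell–vesicle binding at 37 °C, then 20 min icy labelling · Control set – naked vesicles low, QL9 vesicles with vehicle high · Detection – cytometric PE anti-B7-1 and Alexa647 anti-CD8 signals after 1% paraformaldehyde fixation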
C-LANA FP: inhibitors of KSHV LANA C-terminal domain DNA binding; 0.078% of 340,000 active; MBP-C-LANA/FAM-LBS DNA binding, fluorescence polarization; AID 504423; inhibition, % at 9 µM;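 active = highest replicate inhibition at or above 60% at 9 µM, even if other replicates fall short; inactive = all replicates below 60% inhibition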;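 also: 0% = neutral control wells and 100% = 4 µM acridine orange control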
GRK2 inh confirm: human GRK2 inhibition confirmation, cherry pick 1 | shares compounds with GRK2 inh | bead-bound GRK2, FAM-aptamer displacement, flow cytometry | aptamer displacement, % at 10 µM | 4% of 2,000 active | AID 504451;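 active = aptamer displacement above 40%, near three times the noise of non-fluorescent compounds, on plates passing quality checks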;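 also: negative values mostly reflect intrinsic compound fluorescence rather than true enhancement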
FAM quench CP1: aptamer fluorescence quenching in GRK2 counter-screen; AID 504580; 2,000 tested, under 10 active; fluorescence response (% of DMSO), % at 10 µM; Carboxyfluorescein RNA aptamer on beads, flow cytometry quenching; hits give low values; shares compounds with GRK2 inh;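 active = compounds that quench the bead-bound fluorescent RNA probe, cutting fluorescence to under half of the solvent control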;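 also: counterscreen run without GRK2 so only probe quenching by compound is measured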
GRK2 CP2: confirmation of human GRK2 inhibitors binding RNA aptamer site; shares compounds with GRK2 inh; bead-bound GRK2, FAM-aptamer displacement, flow cytometry; inhibition of aptamer binding, % at 10 µM; 360 tested, under 10 active; AID 504782;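 active = inhibition of aptamer binding above 40%, about triple the noise seen with nonglowing compounds, on plates passing quality control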;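 also: negative values mostly come from compounds that fluoresce themselves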
FAM quench SP: aptamer fluorescence quenching in GRK2 counter-screen. shares compounds with GRK2 inh. carboxyfluorescein RNA aptamer beads, flow cytometry quenching; hits give low values. fluorescence response vs DMSO, % at 10 µM. 360 tested, under 10 active;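 active = response vs DMSO under 50%, meaning signal dropped by over half, treated as fluorescence quencher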;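 also: labelled aptamer on streptavidin beads without GRK2 as a quench counter-screen; 100% = bead fluorescence of DMSO wells and lower means quenching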
Active calls of the source: *; i = inactive; . = no result shown.

SMILES	GRK2 inh	MEX-5 binding	EBV gp42 inh	Keap1 Nrf2 FP	T cell HTS	C-LANA FP	GRK2 inh confirm	FAM quench CP1	others
COc1cc(/C=C/C(=O)NCC2CCCCC2)cc(OC)c1OC	63*	2	.	-2	117	-2	0	106
CCOc1ccccc1C1c2[nH]c3ccccc3c2C[C@H]2C(=O)N(C3CCN(Cc4ccccc4)CC3)CC(=O)N12 (stereo partly specified)	0	2	.	0	166	3	-13	101
Cc1nc2ccccc2c(=O)n1CCc1ccccc1	6	1	.	-1	803	-2	.	.
Cc1ccc(NC(=O)CCCOc2ccccc2)cc1S(=O)(=O)N1CCOCC1	75*	.	.	-5	375	-1	2	99
CC1Cc2ccccc2N1C(=O)CSc1nncs1 (stereo unspecified)	75*	.	.	-1	327	4	-2	99
COc1ccc([N+](=O)[O-])cc1NC(=O)C(C)OC(=O)C1CC(=O)N(Cc2ccco2)C1 (stereo unspecified)	0	0	.	2	i	2	.	.
CCOC(=O)c1ccc(NC(=O)CCS(=O)(=O)c2ccc(Br)s2)cc1	3	2	-9	-1	436	-2	.	.
Cc1cccc(C(=O)n2c(=S)nc3ccccn32)c1	49*	-2	-7	-3	182	0	-15	97
O=C(NCc1ccncc1)C1CCC(=O)N(CCc2ccc(Cl)cc2)C1 (stereo unspecified)	0	1	.	-3	415	0	.	.
COc1ccc(CCNC(=O)CSc2ccc3nnc(CCNC(=O)c4ccc(C)cc4)n3n2)cc1OC	61*	1	.	1	449	-1	.	.	GRK2 CP2=-10;FAM quench SP=99
Cn1c(C(=O)N[C@@H](C(=O)O)c2ccccc2)cc2cc(F)ccc21	64*	2	.	-3	189	-1	2	99
Cc1cccc(N2CC(C(=O)Nc3ccccc3N3CCOCC3)CC2=O)c1C (stereo unspecified)	32	.	.	4	608	1	1	100
C=CCNC(=O)/C(=C/c1cn(-c2ccccc2)nc1-c1cccc([N+](=O)[O-])c1)NC(=O)c1ccccc1	0	2	-3	1	215	1	.	.
COCc1nc2ccccc2n1Cc1ccccc1	0	0	-9	-1	412	0	.	.
COC(=O)[C@H](Cc1ccccc1)NC(=O)N1CCN(c2ccccc2)CC1	4	4	-7	-4	346	0	.	.
C=CCc1c(C)nc(-c2ccccc2)nc1Nc1ccc(O)cc1	100*	0	-3	-2	196	0	.	.	GRK2 CP2=-7;FAM quench SP=100
O=C(CN1CCN(c2cccc(Cl)c2)CC1)Nc1ccc([N+](=O)[O-])cc1C(=O)Nc1ccccc1F	1	2	-4	3	460	2	.	.
CCOc1ccc(NS(=O)(=O)c2ccc3[nH]c(=O)[nH]c3c2)cc1	50*	-2	.	-6	565	-1	-3	96
O=C(NCc1ccco1)c1c2c(nc3ccccc13)CCC2	16	-1	62*	4	105	3	.	.	GRK2 CP2=10;FAM quench SP=100
CCC(CC)C(=O)Nc1ccc(C(=O)c2ccccc2)cc1	61*	-1	-19	-1	235	0	.	.	GRK2 CP2=3;FAM quench SP=101
COc1ccccc1-c1nnc(SCC(=O)NC2CCCCC2)n1C	0	2	.	3	i	1	.	.
CCCCCC(=O)Nc1cccc(C2=NOC3(C2)C[C@H](C(N)=O)N(C(=O)COc2ccc(Cl)cc2)C3)c1 (stereo partly specified)	1	1	-13	-2	530	1	.	.	GRK2 CP2=11;FAM quench SP=98
N#CC(c1ccccc1O)N1N=C(c2ccccc2)CC1c1ccccc1 (stereo unspecified)	46*	.	-21	-4	313	-1	1	39*
O=C1CCC([N+](=O)[O-])C(c2cc3c(cc2Cl)OCO3)N1 (stereo unspecified)	3	0	-6	-4	271	1	.	.
N#CC(C#N)=C(Nc1ccc(F)cc1)SCc1cccc(F)c1	0	3	0	1	0	-2	.	.
SMILES	GRK2 inh	MEX-5 binding	EBV gp42 inh	Keap1 Nrf2 FP	T cell HTS	C-LANA FP	GRK2 inh confirm	FAM quench CP1	others
N#CC1=C2SCN(Cc3ccco3)CN2C(=O)CC1c1c(F)cccc1Cl (stereo unspecified)	88*	1	-16	-4	740	0	-3	100
Cc1cccc(-n2c(SCC(=O)O)nc3sc4c(c3c2=O)CCC4)c1	0	0	1	4	153	-1	.	.
COc1ccc(CC(=O)NCc2ccc3c(c2)cc(C)n3C)cc1	67*	2	0	-5	98	0	-2	95
CSc1ccc(S(=O)(=O)NCc2ccc(C)cc2)cc1	71*	1	-22	-4	453	1	0	102
CN(Cc1cnccn1)Cc1c(C(=O)N2CCc3ccccc3C2)nc2ccc(Cl)cn12	0	-3	-19	-3	128	1	.	.
CCOC(=O)C1=C(C)N(CCCC(=O)O)C(=O)NC1c1ccccc1OS(=O)(=O)c1ccccc1[N+](=O)[O-] (stereo unspecified)	0	-4	.	3	335	1	.	.
c1ccc2sc(N3CCOCC3)nc2c1	4	-2	-12	-4	385	-1	.	.
O=C(COC(=O)COc1cccc2ccccc12)NCC(F)(F)F	0	1	-11	-1	261	-2	.	.
Cc1onc(-c2ccccc2Cl)c1C(=O)Nc1ccccc1C(=O)NC(C)C	2	0	-8	-4	489	0	.	.
CC(=O)Nc1ccc2c(c1)OCCO2	2	1	.	-3	133	-1	.	.
CCCCc1nnc(NC(=O)CCS(=O)(=O)c2ccc(C)cc2)s1	1	.	.	4	388	0	-1	107
Cc1ccc(-c2c(C#N)c(N)n(-c3ccc(C)cc3)c(=O)c2C#N)cc1	42*	-1	-9	-3	280	1	-7	129
CCCCc1nc2sc3c(c2c(=O)n1NC(=O)c1ccco1)CC(C)(C)OC3	0	0	-1	3	240	0	.	.
COc1cc(NC(=O)c2cccc([N+](=O)[O-])c2)ccc1NC(=O)c1ccco1	0	0	9	0	426	0	.	.
CCOc1cc2[nH]c(=S)n(C3CC3)c(=O)c2cc1OCC	41*	-1	-1	-1	252	2	15	98
Cc1cc(OCC(=O)N2CCN(c3cccc(Cl)c3)CC2)c2c(C)c(C)c(=O)oc2c1	55*	5	.	-1	144	0	-16	97
